Published values gathered from unrelated publications.
Compare with care: the assays were run in different laboratories.
Target: Tyrosine-protein kinase Blk (BLK, Homo sapiens, UniProt P51451)

assay	setting	endpoint	result	SMILES
cell-free assay, competition with immobilised ligand	0.1 µM	remaining binding	81%	Nc1c(C(=O)NCc2ccc(C(=O)NCCCC3CCCCC3)cc2)cnn1-c1ccccc1
enzyme activity, inhibitor	0.5 µM	remaining activity	96.2%	O=c1cc(-c2cccc3c2Sc2ccccc2S3)oc(N2CCOCC2)c1
enzyme activity, inhibitor	10 µM	remaining activity	110%	CCN(CC)c1ccc(C2=NNC(=O)CC2C)cc1[N+](=O)[O-] (stereo not drawn)
cell-free assay	0.5 µM	remaining signal	102%	O=C1Nc2ccc(Cl)cc2C1=Cc1cc(Cl)c(O)c(Cl)c1
enzyme activity, inhibitor	5 µM	remaining activity	96.1%	O=C(Nc1cnn(-c2csc(C(=O)NC3COC3)c2)c1)Nc1c(F)cccc1Cl
enzyme activity, inhibitor, radiometric	1 µM	inhibition	94%	CNC(=O)c1cc2c(Oc3ccc(NC(=O)C4(C(=O)Nc5ccc(F)cc5)CC4)cc3)ccnc2cc1OC
enzyme activity, inhibitor	1 µM	activity vs control	4%	Cc1ccc(C(=O)NCc2ccsc2)cc1C#Cc1cn(C(C)C)c2ncnc(N)c12
enzyme activity, inhibitor	1 µM	inhibition	28%	CN1CC(Oc2cnc(C#N)cc2-c2ccn3nc(NC(=O)C4CC4)cc3c2)C1
cell-free assay, competition with immobilised ligand	1 µM	remaining binding	97%	N#Cc1ccc(Nc2ccc3[nH]c(=O)[nH]c3c2)c(Cl)c1
enzyme activity, inhibitor	1 µM	remaining activity	80%	COc1cc(Cl)c(C(=O)N[C@@H](CN[C@H]2CC[C@@H](N)CC2)Cc2ccc(C#N)cc2)cc1-c1ccc(CN[C@H](C)c2ccc(C)cc2)o1
enzyme activity, inhibitor, radiometric	1 µM	remaining activity	29%	CC(C)(C)c1nc(-c2cccc(NS(=O)(=O)c3c(F)cccc3F)c2F)c(-c2ccnc(N)n2)s1
cell-free assay, competition with immobilised ligand	1 µM	remaining binding	65%	O=C(Nc1cccnn1)N1CC(C/C=C/c2cncc(Oc3ccc(C(F)(F)F)cn3)n2)C1
enzyme activity, inhibitor	1 µM	inhibition	71%	COc1cc2ncnc(Nc3ccc(Oc4ccccc4)c(C)c3C)c2cc1OC
cell-free assay, competition with immobilised ligand	1 µM	remaining binding	93%	Cc1nccc(COC(=O)N2C[C@@H]3[C@@H](CNC(=O)c4ccc5[nH]nnc5c4)[C@@H]3C2)n1
cell-free assay	0.5 µM	remaining signal	78.8%	N#CCCc1ccc2c(c1)-c1[nH]c3ccc([N+](=O)[O-])cc3c1CC(=O)N2
enzyme activity, inhibitor	0.1 µM	inhibition	6%	CC/C(=N\NC(=O)NCc1cccc(O)c1)c1ccc(O)c(C)c1O
cell-free assay, competition with immobilised ligand	1 µM	remaining binding	100%	CCC(=O)N[C@@H]1CC[C@H](C(=O)N(C)c2ccc(-c3nc4ccccc4o3)cc2)C1
enzyme activity, inhibitor	0.1 µM	activity vs control	114%	Cc1cc(NC(=O)c2cccc3cc(-c4cccc5[nH]nc(N)c45)ccc23)ccc1F
